From ChEMBL document CHEMBL3351792, “Limonoids from the Leaves and Twigs of Walsura yunnanensis” (J Nat Prod, 2014)

Assays:
Format in all cases: functional, cell-based
[1] = Cytotoxicity against human HL60 cells after 48 hrs by MTS assay; settings: HL-60, 48 h
Summary of the method: (§1)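 Cells grown in RPMI 1640 with 10% FBS and penicillin/streptomycin at 37 °C under 5% CO2. Adherent lines were seeded at 1 × 10^4 cells/well and left to attach for 12 h. Compounds in DMSO were tested at 0.064, 0.32, 1.6, 8 and 40 μM, in triplicate, for 48 h, with cisplatin as positive control. MTS was then added and formazan dissolved in 20% SDS (12 h, room temperature). OD read at 490 nm; IC50 by Reed and Muench method.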

SMMC-7721 = assay: Cytotoxicity against human SMMC7721 cells after 48 hrs by MTS assay; settings: SMMC-7721, 48 h; summary of the method: as §1
A549 = assay: Cytotoxicity against human A549 cells after 48 hrs by MTS assay; settings: A549, 48 h; summary of the method: as §1
MCF7 = assay: Cytotoxicity against human MCF7 cells after 48 hrs by MTS assay; settings: MCF7, 48 h; summary of the method: as §1
SW480 = assay: Cytotoxicity against human SW480 cells after 48 hrs by MTS assay; settings: SW480, 48 h; summary of the method: as §1
[2] = Cytotoxicity against human BEAS2B cells after 48 hrs by MTS assay; settings: BEAS-2B

For `CO[C@@H]1C=C([C@@H]2C[C@H]3O[C@@]34[C@@]2(C)C[C@H](O)[C@@H]2[C@@]3(C)C=CC(=O)C(C)(C)C3=C(O)C(=O)[C@]24C)[C@@H](OC)O1`, the IC50 [1] was 3.6 µM, the IC50 (SMMC-7721) was 2.4 µM and the IC50 (A549) was 3.7 µM. It also gave an IC50 (MCF7) of 4.2 µM, an IC50 (SW480) of 3.5 µM and an IC50 [2] of 5 µM.

With `CC1(C)C(=O)C=C[C@@]2(C)C1=C(O)C(=O)[C@]1(C)[C@@H]2[C@@H](O)C[C@@]2(C)[C@H](C3=CC(=O)O[C@@H]3O)C[C@H]3O[C@]321` the IC50 [1] was 3.1 µM, the IC50 (SMMC-7721) was 2.2 µM and the IC50 (A549) was 2.6 µM. For the same compound, the IC50 (MCF7) was 3.9 µM, the IC50 (SW480) was 2.4 µM and the IC50 [2] was 9.4 µM.
